Published values gathered from unrelated publications.
Each line is one published result; the experiments were not run side by side.
Target: Ephrin type-A receptor 3 (EPHA3, Homo sapiens, UniProt P29320)
One construct used (P29320 21-983): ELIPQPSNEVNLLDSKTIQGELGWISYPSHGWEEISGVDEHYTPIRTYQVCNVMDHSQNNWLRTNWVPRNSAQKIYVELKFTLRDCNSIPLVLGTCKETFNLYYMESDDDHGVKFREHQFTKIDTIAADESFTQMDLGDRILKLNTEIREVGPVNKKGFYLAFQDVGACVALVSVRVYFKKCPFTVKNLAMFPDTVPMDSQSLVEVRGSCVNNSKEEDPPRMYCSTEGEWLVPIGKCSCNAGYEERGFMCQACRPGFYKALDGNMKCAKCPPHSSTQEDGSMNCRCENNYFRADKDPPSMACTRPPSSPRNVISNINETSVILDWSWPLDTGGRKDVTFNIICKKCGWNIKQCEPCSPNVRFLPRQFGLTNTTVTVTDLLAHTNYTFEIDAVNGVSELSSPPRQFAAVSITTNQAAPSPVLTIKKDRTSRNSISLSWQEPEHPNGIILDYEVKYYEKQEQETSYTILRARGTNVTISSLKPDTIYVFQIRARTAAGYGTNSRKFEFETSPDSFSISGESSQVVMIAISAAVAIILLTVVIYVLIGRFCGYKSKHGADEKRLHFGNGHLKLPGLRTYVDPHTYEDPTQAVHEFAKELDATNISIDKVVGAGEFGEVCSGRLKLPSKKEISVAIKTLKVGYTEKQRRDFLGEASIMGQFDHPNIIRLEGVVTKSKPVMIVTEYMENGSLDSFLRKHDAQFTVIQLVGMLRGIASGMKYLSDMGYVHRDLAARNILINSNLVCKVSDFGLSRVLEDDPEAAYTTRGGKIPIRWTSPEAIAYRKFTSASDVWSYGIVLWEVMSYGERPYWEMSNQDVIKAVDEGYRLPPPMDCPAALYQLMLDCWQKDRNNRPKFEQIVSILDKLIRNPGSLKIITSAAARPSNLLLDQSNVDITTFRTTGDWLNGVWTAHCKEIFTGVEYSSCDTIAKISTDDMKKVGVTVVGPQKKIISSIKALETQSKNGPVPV

Compound	observed	mode	method	concentration	endpoint	value
Nc1ncc(-c2nc(N3CCOCC3)nc(N3CCOCC3)n2)c(C(F)F)n1	cell-free assay		competition with immobilised ligand	10 µM	remaining binding	69%
O=c1[nH]c2ccccc2n1C1CCN(Cc2ccc(-c3[nH]c4cc5ncnc5cc4nc3-c3ccccc3)cc2)CC1	cell-free assay			0.5 µM	remaining signal	71.9%
Cn1cncc1[C@](O)(COc1ccc(C#N)cc1-c1ccc(OC(F)(F)F)cc1)c1ccc(C#N)cc1	cell-free assay		competition with immobilised ligand	1 µM	remaining binding	90%
COc1cc(Nc2ncc(F)c(Nc3ccc4c(n3)NC(=O)C(C)(C)O4)n2)cc(OC)c1OC	binding		competition with immobilised ligand	10 µM	inhibition	90%
Cc1nn(C)cc1-c1nc2c(N3CCN(Cc4ccc(Cl)cc4)CC3)c(Cl)cnc2[nH]1	binding		competition with immobilised ligand	1 µM	remaining binding	100%
CC(C)(C)c1cc(C=C(C#N)C#N)cc(Br)c1O	enzyme activity	inhibitor		0.5 µM	remaining activity	102%
Cn1cc(-c2cc(F)cc(N3CCn4c(cc5c4CCCC5)C3=O)c2CO)cc(Nc2ccc(N3CCN(C4COC4)CC3)cn2)c1=O	enzyme activity	inhibitor		0.1 µM	inhibition	10%
N#CC1(c2ccccn2)CCN(Cc2cc(C(=O)O)c(=O)n3ccccc23)CC1	cell-free assay		competition with immobilised ligand	1 µM	remaining binding	75%
COc1ncccc1-c1cnn2ccc(N3CCN(C(=O)OC(C)C)CC3)nc12	binding		competition with immobilised ligand	1 µM	remaining binding	83%
Cn1cc(-c2cccc(N3CCc4c(sc5c4CC(C)(C)C5)C3=O)c2CO)cc(Nc2ccncn2)c1=O	enzyme activity	inhibitor		1 µM	inhibition	-7%
